UCH37 DUB inh – inhibitors of human deubiquitinating enzyme UCH37 | Q9Y5K5 | purified proteasome/UCH37, Ub-AMC cleavage fluorescence | inhibition, % (test concentration not listed) | 330,000 compounds, 0.33% hits | AID 588478;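 active = mean inhibition over replicate wells above about 20%, limit read from the data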;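 note: 0% = compound-free wells with enzyme and 100% = wells lacking proteasome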
Target sequence (Q9Y5K5 whole entry, looked up): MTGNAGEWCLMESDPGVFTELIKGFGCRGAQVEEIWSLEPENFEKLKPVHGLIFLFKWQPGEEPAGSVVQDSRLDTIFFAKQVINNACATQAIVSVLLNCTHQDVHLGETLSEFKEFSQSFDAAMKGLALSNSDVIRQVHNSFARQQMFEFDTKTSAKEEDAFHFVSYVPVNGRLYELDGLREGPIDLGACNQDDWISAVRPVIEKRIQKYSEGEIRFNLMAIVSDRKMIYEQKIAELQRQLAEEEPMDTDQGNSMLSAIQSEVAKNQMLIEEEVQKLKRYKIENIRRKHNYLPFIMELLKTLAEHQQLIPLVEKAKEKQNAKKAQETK
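Material: Human UCH37 enzyme supplied as purified proteasome complex | Schedule: 30 min compound-proteasome preincubation then 25 min substrate reaction, room temperature | Detection: AMC fluorescence from Ub-AMC cleavage, excitation 355 nm, emission 460 nm | Benchmarks: Wells without proteasome as full block, compound-free enzyme plus substrate as uninhibited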
Neddylation inh – inhibitors of human cullin neddylation | P61081+Q13564 | TR-FRET cullin neddylation, biochemical | inhibition, % at 25 µM | 360,000 compounds, 0.58% hits | AID 651699; in the data active = inhibition above about 36%
Fh CTSL1 inh – counter-screen for PFM18AAP inhibitors: inhibitors of F. hepatica cathepsin L1; recombinant F. hepatica cathepsin L1, Z-Leu-Arg-MCA fluorescence; inhibition, % at 5.96 µM; 300,000 compounds, 0.49% hits;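 active = inhibition above the mean of all tested compounds plus 3 SD, set per screening campaign, cut at about 17% in these data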;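 note: 0% = plate median of test compound wells and 100% = 1 µM Z-Phe-Ala-diazomethylketone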
UBC9 SUMO inh – SUMOylation inhibition. P63279. HTRF SUMOylation assay, SAE1/SAE2 + UBC9, in vitro. inhibition, % at 35 µM. 290,000 compounds, 0.36% hits. AID 2006; in the data active = inhibition above about 50%, passing the limit was not always enough
Target sequence (P63279 whole entry, looked up): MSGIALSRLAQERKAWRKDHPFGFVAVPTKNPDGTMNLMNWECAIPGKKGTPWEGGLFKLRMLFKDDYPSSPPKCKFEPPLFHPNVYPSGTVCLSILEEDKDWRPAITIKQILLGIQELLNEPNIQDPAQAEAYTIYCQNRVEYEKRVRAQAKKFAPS
Neddyl inh conf – confirmation of human cullin neddylation inhibitors; shares compounds with Neddylation inh; TR-FRET cullin neddylation biochemical assay; calls only at 25 µM; 1,800 compounds, 13% hits; AID 652217; in the data active = inhibition above about 40%;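 note: neddylation substrate is the cullin 1 ring ligase complex with SKP2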
Active calls of the source: *; i = inactive; . = no result shown; + = active, no number. Rows were chosen to be rich in hits. Some 1.4% of all compounds tested hit in one or more screens of this group.

SMILES	UCH37 DUB inh	Neddylation inh	Fh CTSL1 inh	UBC9 SUMO inh	Neddyl inh conf
CCC(=O)Nc1cc(ON=C(C)C)cc([N+](=O)[O-])c1	5	-31	-2	-6	.
Cc1cccc(C)c1-n1nnnc1-c1nc2ccccc2[nH]c1=O	.	33	.	.	.
C=CCc1c(C)nc(C)nc1NN=Cc1ccc(F)cc1	10	.	.	.	.
COc1cc(-c2nnc(CSc3nnc(Nc4ccc(C(C)C)cc4)s3)o2)cc(OC)c1OC	-13	43*	-1	-8	i
Fc1cc2[nH]c(=S)[nH]c2cc1Cl	2	38*	-4	-10	i
O=c1ccc(/C=C/c2ccccc2)nn1Cc1ccccc1	-25	49*	5	15	i
COc1ccc(C=NNc2ccccc2C(=O)O)cc1	14	.	.	.	.
CCOc1ccc2c(c1)C(C)=CC(C)(C)N2S(=O)(=O)c1ccc(C)cc1	1	-5	.	-1	.
COCCn1nnnc1C(C(C)C)N(Cc1cccnc1)Cc1cc2cc(OC)ccc2[nH]c1=O (stereo not given)	-32	40*	1	18	i
CN1CCc2c(sc3nc(SCC(=O)N4CCOCC4)nc(N)c23)C1	-15	42*	4	9	i
COc1cc(C(=O)NCC(=O)Nc2ccc(F)c(F)c2)ccc1OCC(=O)N1CCOCC1	4	1	20*	.	.
CCOC(=O)Cn1nc(/C=C/c2ccc(C)cc2)ccc1=O	-56	.	0	13	.
CCOc1ccc(CCNC(=O)COC(=O)c2cccc(N(C)C)c2)cc1OCC	-8	40*	2	.	i
O=C(NCCc1ccccc1)c1cccc([N+](=O)[O-])c1	7	-32	1	-5	.
CCC(=O)Nc1ccc(C(=O)CSc2nnc(-c3ccc(NS(=O)(=O)CC)cc3)o2)cc1OC	4	44*	-4	41	i
CCOC(=O)c1sc2nc3c(SCC(=O)O)cc(C(=O)c4cc(F)ccc4O)cn3c(=O)c2c1C	9	10	4	9	.
Cc1ccc(-c2n[nH]c(=S)n2N=Cc2cccs2)cc1	5	.	.	.	.
O=C(CSc1cccc2cccnc12)Nc1cc(C(=O)O)cc(C(=O)O)c1	-81	49*	1	6	+
COc1cc(C=NNC(=O)C2CCN(CC(O)COCc3ccccc3)CC2)cc(OC)c1OC (stereo not given)	1	.	.	.	.
Cn1cnc(S(=O)(=O)Nc2ccc(OC(F)F)cc2)c1	7	49*	1	1	i
C[C@H](NC(=O)c1ncn2c1c(=O)[nH]c1ccccc12)c1ccccc1	.	40*	.	.	+
Cc1ccc(C=c2sc3n(c2=O)CN(c2cccc(Br)c2)CN=3)o1	0	.	.	.	.
CCCOC(=O)/C(=C\C=C\c1ccco1)NC(=O)c1ccccc1	2	6	26*	40	.
COc1cc2c(cc1NC(=O)COC(=O)[C@@H](NC(=O)c1ccccc1)C(C)C)oc1ccccc12	-5	29	-19	-9	.
CCCc1cc(=O)oc2c(C)c(OCC(=O)N3CCC(C(N)=O)CC3)ccc12	-30	36	1	6	.
SMILES	UCH37 DUB inh	Neddylation inh	Fh CTSL1 inh	UBC9 SUMO inh	Neddyl inh conf
CCSc1nnc(-c2ccc(S(=O)(=O)N3CCOCC3)cc2)n1C	4	39*	5	18	i
COc1cccc(/C=C/C(=O)OCC(=O)N2CCN(S(=O)(=O)c3ccc(Cl)cc3)CC2)c1	-5	41*	-14	14	i
CCOCCCn1c(C)nc2c(c1=O)c1nc3ccccc3nc1n2-c1ccc(C)cc1	-21	49*	-5	-14	i
CCOc1cc(C=NNC(N)=O)cc(Br)c1OCC(=O)Nc1cccc2ccccc12	0	.	.	.	.
O=C(NN=Cc1cccs1)c1cc(-c2ccc3ccccc3c2)n[nH]1	-2	.	.	.	.
CCn1nc(NC(=O)c2cccnc2)c2cc3ccccc3nc21	-20	41*	-1	8	i
Cc1cccc(C)c1NC(=O)C(C1CC1)n1c(=O)c(-c2ccccc2)nc2ccccc21 (stereo not given)	.	55*	.	.	+
O=C(NCc1ccc(C=NNC(=O)C(=O)Nc2ccccc2Br)o1)C(=O)Nc1ccccc1	5	.	.	.	.
COc1ccc(C=Nn2c(C)nnc2C)c(OC)c1	-1	.	.	.	.
O=C(CCc1ccccc1)Nc1nnc(-c2ccccn2)o1	-9	42*	2	10	+
CCOC(=O)/C(C#N)=C\N(C)C	0	14	4	30	.
CN(C)CCN(Cc1ccccc1)C(=O)C1CCN(c2ncnc3c2nc2n3CCCCC2)CC1	.	43*	3	6	i
COc1ccc2oc(C(=O)OCC(=O)NC3CCCCC3)c(C)c2c1	-45	66*	-1	.	i
O=C(CCl)N1N=C(c2ccco2)CC1c1cccs1 (stereo not given)	3	8	26*	10	.
COc1ccc(CCNC(=O)c2cc3c(=O)n4cccc(C)c4nc3n(CC3CCCO3)c2=N)cc1 (stereo not given)	-77	44*	0	17	i
Cc1ccc2c(c1)COc1c3ccc(C(=O)NCCO)cc3nn1-2	-27	53*	0	25	+
COc1cccc(C2CC(c3cccs3)=NN2C(=O)c2ccco2)c1O (stereo not given)	-6	28	2	1	.
COc1ccc(OC)c(C(C(=O)NC2CCCCC2)N(C(=O)c2snc(C(N)=O)c2N)c2ccccc2OC)c1 (stereo not given)	.	-173	5	-25	.
Cc1ccc2[nH]c3c(=O)n(CC(=O)N4CC(C)CC(C)C4)ncc3c2c1 (stereo not given)	-42	19	-2	5	.
CCCOC(=O)/C(=C\c1ccc([N+](=O)[O-])o1)NC(=O)c1ccccc1	4	-39	3	17	.
COc1ccc2oc(C(=O)OCC(=O)NC(=O)c3ccccc3)c(C)c2c1	-13	-64	3	18	.
O=C1NCCCC1C(=O)NN=Cc1cccc(Cl)c1 (stereo not given)	4	.	.	.	.
Nc1ncnc2c1ncn2C1OC(COP(=O)(O)O)C(O)C1O (stereo not given)	-1	56*	-7	.	+
CCN(CC)S(=O)(=O)c1ccc(C(=O)/C=C/c2ccc(-c3ccc([N+](=O)[O-])cc3)o2)cc1	8	-24	-2	43	.
CNC(=S)N(C)N=C1C(=O)N(Cc2c(Cl)cccc2Cl)c2ccccc21	0	.	.	.	.
SMILES	UCH37 DUB inh	Neddylation inh	Fh CTSL1 inh	UBC9 SUMO inh	Neddyl inh conf
Cc1ccc(C(=O)CCS(=O)(=O)c2ccc(Cl)cc2)cc1	1	-5	13	5	.
CC(=O)Oc1ccc(-c2ccc(C(=O)OCC(=O)N(C)CC(=O)Nc3ccccc3Cl)cc2)cc1	0	56*	-17	7	i
COc1ccc(O)c(/C=N/NC(=O)CN2CCS(=O)(=O)CC2)c1	.	40*	0	35	i
COc1cccc(-c2c(C(=O)NN=CC3CC=CCC3)nnn2-c2nonc2N)c1 (stereo not given)	3	.	.	.	.
COc1ccc(-c2cnc3ccccc3n2)cc1NC(=O)CNC(=O)c1ccccc1	-67	39*	5	24	i
Cc1ccc(S(=O)(=O)NN2C(=O)/C(=C/c3ccc(C(=O)O)cc3)SC2=S)cc1	21*	-17	-3	29	.
CCOc1ccc(Br)cc1C(=O)NN=Cc1ccccn1	3	.	.	.	.
CCn1cc(C(=O)O)c(=O)c2cc(F)c(N3CCN(C(=S)NC(=O)c4ccc(OC)cc4)CC3)cc21	-22	53*	-2	20	i
CCC1CCCCN1CCCNC(=O)c1c(O)nc2cc(C)ccn2c1=O (stereo not given)	-36	30	2	3	.
COc1cccc(OCc2cc(C=Nn3cncn3)ccc2OC)c1	0	.	.	.	.
Nc1nnc2c(n1)CCCC2	21*	-17	13	-3	.

Compound activity as filed in PubChem.
